Laboratory results reported in article PMC8359281 (Clinical Pharmacology in Drug Development, 2020).

What was measured:
[1] = cited from earlier work
free cortisol = format: in vivo, human; conditions: oral methylprednisolone 16 mg once daily
Method in brief: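 In a single-centre, open-label, parallel-group study, healthy adults (18-50 years, BMI 18.5-30 kg/m2, 51-99 kg, confined on site) took methylprednisolone orally at 16 mg once daily for 15 days. The dose was then tapered to 8 mg daily for 2 days and 4 mg daily for 2 days. Blood for plasma free cortisol was drawn predose and 0.25–24 h postdose on days 1 and 15.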

[2] = test system: free steroidogenic exposure; experiment: Steroidogenic exposure and methylprednisolone/prednisone dose equivalence; format: in vivo, human; conditions: methylprednisolone 16 mg once daily; derived by equation 2 (5 × AUCτ + AUECτ)
Method in brief: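 Steady-state data came from day 15 of oral methylprednisolone at 16 mg once daily. Free methylprednisolone AUCτ (noncompartmental) and free cortisol AUECτ over one dosing interval were combined by integrating the per-timepoint free steroidogenic concentration equation. Weekly free cortisol exposure was converted to methylprednisolone-equivalent dose, assuming dose-proportionality. Prednisone equivalents used a coefficient of 1.25.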

[3] = PK of ACTH1-24 after synthetic ACTH1-24 depot, phase 1 study; format: in vivo, human; conditions: postdosing of synthetic ACTH1-24 depot

Compound | potency of systemic action relative to cortisol [1] [times] | endogenous cortisol after administration (free cortisol) | free steroidogenic exposure at steady state (AUECτSG) [2] [ng·h/mL] | time by which plasma concentrations fell below the quantification limit [3] [h]
C[C@H]1C[C@@H]2[C@H]([C@@H](O)C[C@@]3(C)[C@H]2CC[C@]3(O)C(=O)CO)[C@@]2(C)C=CC(=O)C=C12 [methylprednisolone] | 5 | negligible | 305 | 
ACTH1-24: the first 24 amino acids of adrenocorticotropic hormone; analyte measured in plasma after synthetic ACTH1-24 depot |  |  |  | < 24
